Assay results: ChEMBL document CHEMBL2040756, “Discovery and optimization of 2,4-diaminoquinazoline derivatives as a new class of potent dengue virus inhibitors” (J Med Chem, 2012)
Active and inactive are the calls of the source. No cut-off for these calls is given here.

System: dengue virus type 2
Test: Antiviral activity against Dengue virus 2 infected in BHK-D2RepT replicon systems assessed as […] after 24 hrs by luciferase reporter gene assay
Type: functional, organism-based
Settings: not given
Procedure, shortened: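 BHK-D2RepT DENV-2 replicon cells carrying a luciferase reporter are kept in MEM with 10% FBS and 200 μg/mL G418, then preseeded 24 h without G418. Compound from DMSO stock is diluted in MEM (final DMSO <0.2% v/v) and incubated 24 h. Medium is replaced and firefly luciferase read. Inhibition is expressed as percent of no-compound luciferase signal.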

Row | Structure (SMILES) | EC50 [µM]
1 | CC(C)(C)Oc1cccc2nc(N)nc(N)c12 | < 0.05

System: not listed separately
Test: AUC (0 to infinity) in rat at 10 mg/kg, iv administered as single dose
Type: ADME, organism-based
Parameters: time infinity, dose 10 mg/kg, route intravenous
Settings: plasma
Procedure, shortened: (§1)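 Rats received one dose, either oral at 20 mg/kg or intravenous at 10 mg/kg. Plasma concentration of the compound was followed over time after dosing. AUC was taken as the area under the plasma concentration–time curve from time zero to infinity.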

Row | Structure (SMILES) | AUC(0-inf) [ng·h/mL]
2 | CC(C)(C)Oc1cccc2nc(N)nc(N)c12 | 1560

System: dengue virus type 2
Test: Antiviral activity against Dengue virus 2 NGC infected in forest mosquito C6/36 cells assessed as inhibition of virus-induced cytopathic effect after 48 hrs by optical microscopy
Type: functional, organism-based
Settings: not given
Procedure, shortened: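 DENV-2 NGC strain was grown in C6/36 cells and titered. C6/36 cells were preseeded overnight and then infected at MOI 0.01, allowing several rounds of replication that produce syncytia.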

Row | Structure (SMILES) | Activity
3 | CC(C)(C)Oc1cccc2nc(N)nc(N)c12 | Active

System: not listed separately
Test: Tmax in rat at 20 mg/kg, po administered as single dose
Type: ADME, organism-based
Parameters: dose 20 mg/kg, route oral
Settings: in vivo
Procedure, shortened: (§2)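 Rats received a single dose of 20 mg/kg orally or 10 mg/kg intravenously. Plasma concentration–time profiles gave AUC0→∞, MRT, t1/2, Tmax, Cmax, clearance, terminal volume of distribution and oral bioavailability.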

Row | Structure (SMILES) | Tmax [h]
4 | CC(C)(C)Oc1cccc2nc(N)nc(N)c12 | 2

System: not listed separately
Test: Mean residence time in rat at 20 mg/kg, po administered as single dose
Type: ADME, organism-based
Parameters: dose 20 mg/kg, route oral
Settings: in vivo
Procedure, shortened: as §2

Row | Structure (SMILES) | MRT [h]
5 | CC(C)(C)Oc1cccc2nc(N)nc(N)c12 | 7.2

System: dengue virus type 2
Test: Antiviral activity against Dengue virus 2
Settings: not given

Row | Structure (SMILES) | Activity
6 | CC(C)(C)Oc1cccc2nc(N)nc(N)c12 | Active

Target: Voltage-gated inwardly rectifying potassium channel KCNH2 (Homo sapiens, UniProt Q12809)
Test: Inhibition of human ERG expressed in HEK293 cells by patch clamp assay
Type: cell-based
Settings: not given
Procedure, shortened: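 hERG (IKr) potassium channel currents in HEK-293 cells were recorded by patch clamp.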

Chain of Voltage-gated inwardly rectifying potassium channel KCNH2 (Q12809 whole entry): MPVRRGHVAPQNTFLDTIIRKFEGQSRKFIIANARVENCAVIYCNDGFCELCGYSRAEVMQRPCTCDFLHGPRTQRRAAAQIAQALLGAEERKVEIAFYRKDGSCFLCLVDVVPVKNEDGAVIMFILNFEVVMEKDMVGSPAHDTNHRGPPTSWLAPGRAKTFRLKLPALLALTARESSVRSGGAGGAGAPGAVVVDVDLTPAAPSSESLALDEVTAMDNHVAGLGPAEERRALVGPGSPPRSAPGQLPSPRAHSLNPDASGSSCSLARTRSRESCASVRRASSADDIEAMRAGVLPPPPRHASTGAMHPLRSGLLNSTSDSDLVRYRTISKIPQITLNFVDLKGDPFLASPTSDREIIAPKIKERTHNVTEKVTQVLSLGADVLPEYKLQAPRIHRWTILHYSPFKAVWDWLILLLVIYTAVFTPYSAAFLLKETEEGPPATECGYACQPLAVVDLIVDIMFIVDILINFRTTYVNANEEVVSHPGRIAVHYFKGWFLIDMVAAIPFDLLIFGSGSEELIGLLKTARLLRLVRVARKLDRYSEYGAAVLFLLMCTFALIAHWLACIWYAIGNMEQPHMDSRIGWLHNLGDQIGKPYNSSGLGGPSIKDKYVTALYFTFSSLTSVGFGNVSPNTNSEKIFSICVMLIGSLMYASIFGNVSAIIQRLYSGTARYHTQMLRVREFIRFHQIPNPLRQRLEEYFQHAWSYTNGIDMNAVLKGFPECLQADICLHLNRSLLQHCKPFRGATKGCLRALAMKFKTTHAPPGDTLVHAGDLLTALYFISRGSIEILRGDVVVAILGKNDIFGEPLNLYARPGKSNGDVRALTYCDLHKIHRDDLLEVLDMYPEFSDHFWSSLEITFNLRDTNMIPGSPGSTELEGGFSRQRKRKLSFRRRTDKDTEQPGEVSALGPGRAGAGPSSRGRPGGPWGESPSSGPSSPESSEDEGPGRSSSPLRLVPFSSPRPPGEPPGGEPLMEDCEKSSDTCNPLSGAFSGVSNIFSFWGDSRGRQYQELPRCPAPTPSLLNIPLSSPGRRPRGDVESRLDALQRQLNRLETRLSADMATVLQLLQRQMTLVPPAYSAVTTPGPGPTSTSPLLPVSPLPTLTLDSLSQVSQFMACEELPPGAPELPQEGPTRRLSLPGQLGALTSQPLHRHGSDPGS

Row | Structure (SMILES) | IC50 [µM]
7 | CC(C)(C)Oc1cccc2nc(N)nc(N)c12 | 20.2

System: not listed separately
Test: Apparent volume of distribution in rat at 10 mg/kg, iv administered as single dose
Type: ADME, organism-based
Parameters: dose 10 mg/kg, route intravenous
Settings: in vivo, read-out: Vz
Procedure, shortened: as §2

Row | Structure (SMILES) | Vd [L/kg]
8 | CC(C)(C)Oc1cccc2nc(N)nc(N)c12 | 11.7

System: dengue virus type 2
Test: Antiviral activity against Dengue virus 2 infected in BHK-D2RepT replicon systems assessed as inhibition of viral expression after 24 hrs by luciferase reporter gene assay
Type: functional, organism-based
Settings: not given
Procedure, shortened: (§3)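 BHK-D2RepT replicon cells, kept in MEM with 10% FBS and 200 μg/mL G418, were preseeded 24 h without G418. Compounds were diluted from DMSO stock into MEM, with final DMSO <0.2% (v/v), and incubated 24 h. Medium was then replaced and firefly luciferase read. Inhibition was expressed as a percentage of the no-compound luciferase signal.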

Row | Structure (SMILES) | Activity
9 | CC(C)(C)Oc1cccc2nc(N)nc(N)c12 | Active

System: not listed separately
Test: Cmax in rat at 20 mg/kg, po administered as single dose measured 2 hrs post dose
Type: ADME, organism-based
Parameters: dose 20 mg/kg, route oral
Settings: in vivo
Procedure, shortened: as §2

Row | Structure (SMILES) | Cmax [ng/mL]
10 | CC(C)(C)Oc1cccc2nc(N)nc(N)c12 | 249

System: not listed separately
Test: Selectivity index, ratio of CC50 for hamster BHK cells to EC50 for Dengue virus 2
Type: toxicity, cell-based
Settings: read-out: Ratio CC50/EC50

Row | Structure (SMILES) | selectivity ratio
11 | COc1cccc2nc(N)nc(N)c12 | > 66.7
12 | CC(C)(C)Sc1cccc2nc(N)nc(N)c12 | 5.9
13 | CCCCOc1cccc2nc(N)nc(N)c12 | > 200
14 | Nc1nc(N)c2c(OCc3ccccc3)cccc2n1 | > 200
15 | Nc1nc(N)c2c(Oc3ccccc3)cccc2n1 | > 300
16 | Nc1nc(N)c2c(OC3CCCC3)cccc2n1 | > 1000
17 | Nc1nc(N)c2c(OC3CCCCC3)cccc2n1 | > 76.9
18 | Nc1nc(N)c2c(N3CCCC3)cccc2n1 | 8
19 | Nc1nc(N)c2cccc(Oc3ccccc3)c2n1 | 9.2
20 | CCCCCCCCOc1cccc2nc(N)nc(N)c12 | 4.1
21 | CCOc1cccc2nc(N)nc(N)c12 | > 200
22 | COc1cccc2c(N)nc(N)nc12 | > 1.9
23 | Nc1nc(N)c2c(OCC(F)(F)F)cccc2n1 | > 1000
24 | CC(C)(C)Nc1cccc2nc(N)nc(N)c12 | > 200
25 | CC(C)(C)COc1cccc2nc(N)nc(N)c12 | 8.1
26 | CN(C)c1cccc2nc(N)nc(N)c12 | > 3
27 | CC(C)(C)Oc1cccc2nc(N)nc(N)c12 | > 1000

System: not listed separately
Test: Plasma clearance in rat at 10 mg/kg, iv administered as single dose
Type: ADME, organism-based
Parameters: dose 10 mg/kg, route intravenous
Settings: not given
Procedure, shortened: as §2

Row | Structure (SMILES) | clearance [mL/min/kg]
28 | CC(C)(C)Oc1cccc2nc(N)nc(N)c12 | 6.56

System: not listed separately
Test: Half life in rat at 10 mg/kg, iv administered as single dose
Type: ADME, organism-based
Parameters: dose 10 mg/kg, route intravenous
Settings: in vivo
Procedure, shortened: as §2

Row | Structure (SMILES) | half-life [h]
29 | CC(C)(C)Oc1cccc2nc(N)nc(N)c12 | 1.3

System: not listed separately
Test: Half life in rat at 20 mg/kg, po administered as single dose
Type: ADME, organism-based
Parameters: dose 20 mg/kg, route oral
Settings: in vivo
Procedure, shortened: as §2

Row | Structure (SMILES) | half-life [h]
30 | CC(C)(C)Oc1cccc2nc(N)nc(N)c12 | 5

System: not listed separately
Test: Cytotoxicity against hamster BHK cells
Type: cell-based, Mesocricetus auratus
Settings: not given

Row | Structure (SMILES) | CC50 [µM]
31 | COc1cccc2nc(N)nc(N)c12 | > 10
32 | CC(C)(C)Sc1cccc2nc(N)nc(N)c12 | 5.3
33 | CCCCOc1cccc2nc(N)nc(N)c12 | > 10
34 | Nc1nc(N)c2c(OCc3ccccc3)cccc2n1 | > 10
35 | Nc1nc(N)c2c(Oc3ccccc3)cccc2n1 | > 10
36 | Nc1nc(N)c2c(OC3CCCC3)cccc2n1 | > 10
37 | Nc1nc(N)c2c(OC3CCCCC3)cccc2n1 | > 10
38 | Nc1nc(N)c2c(N3CCCC3)cccc2n1 | 1.2
39 | Nc1nc(N)c2cccc(Oc3ccccc3)c2n1 | 0.55
40 | COc1ccc2nc(N)nc(N)c2c1 | > 10
41 | CCCCCCCCOc1cccc2nc(N)nc(N)c12 | 0.73
42 | CCOc1cccc2nc(N)nc(N)c12 | > 10
43 | Nc1nc(N)c2cc(Oc3ccccc3)ccc2n1 | > 10
44 | Nc1nc(N)c2ccccc2n1 | > 10
45 | COc1cccc2c(N)nc(N)nc12 | > 10
46 | Nc1nc(N)c2c(OCC(F)(F)F)cccc2n1 | > 10
47 | CC(C)(C)S(=O)(=O)c1cccc2nc(N)nc(N)c12 | > 10
48 | Nc1nc(N)c2ccc(Oc3ccccc3)cc2n1 | > 10
49 | CC(C)(C)Nc1cccc2nc(N)nc(N)c12 | 2.5
50 | CC(C)(C)COc1cccc2nc(N)nc(N)c12 | 0.65
51 | COc1ccc2c(N)nc(N)nc2c1 | > 10
52 | CN(C)c1cccc2nc(N)nc(N)c12 | > 10
53 | Nc1nc(N)c2c(F)cccc2n1 | > 10
54 | CC(C)(C)Oc1cccc2nc(N)nc(N)c12 | > 10

System: not listed separately
Test: AUC (0 to infinity) in rat at 20 mg/kg, po administered as single dose
Type: ADME, organism-based
Parameters: time infinity, dose 20 mg/kg, route oral
Settings: plasma
Procedure, shortened: as §1

Row | Structure (SMILES) | AUC(0-inf) [ng·h/mL]
55 | CC(C)(C)Oc1cccc2nc(N)nc(N)c12 | 2220

System: not listed separately
Test: Mean residence time in rat at 10 mg/kg, iv administered as single dose
Type: ADME, organism-based
Parameters: dose 10 mg/kg, route intravenous
Settings: in vivo
Procedure, shortened: as §2

Row | Structure (SMILES) | MRT [h]
56 | CC(C)(C)Oc1cccc2nc(N)nc(N)c12 | 1.8

System: dengue virus type 2
Test: Antiviral activity against Dengue virus 2 infected in BHK-D2RepT replicon systems assessed as inhibition of viral multiplication after 24 hrs by luciferase reporter gene assay
Type: functional, organism-based
Settings: not given
Procedure, shortened: as §3

Row | Structure (SMILES) | Activity
57 | CC(C)(C)Oc1cccc2nc(N)nc(N)c12 | Active

System: dengue virus type 2
Test: Antiviral activity against Dengue virus 2 infected in BHK-D2RepT replicon systems assessed as inhibition of viral replication after 24 hrs by luciferase reporter gene assay
Type: functional, organism-based
Settings: not given
Procedure, shortened: as §3

Row | Structure (SMILES) | EC50 [µM]
58 | COc1cccc2nc(N)nc(N)c12 | 0.15
59 | CC(C)(C)Sc1cccc2nc(N)nc(N)c12 | 0.9
60 | CCCCOc1cccc2nc(N)nc(N)c12 | 0.036
61 | Nc1nc(N)c2c(OCc3ccccc3)cccc2n1 | 0.039
62 | Nc1nc(N)c2c(Oc3ccccc3)cccc2n1 | 0.029
63 | Nc1nc(N)c2c(OC3CCCC3)cccc2n1 | 0.0074
64 | Nc1nc(N)c2c(OC3CCCCC3)cccc2n1 | 0.13
65 | Nc1nc(N)c2c(N3CCCC3)cccc2n1 | 0.15
66 | Nc1nc(N)c2cccc(Oc3ccccc3)c2n1 | 0.06
67 | COc1ccc2nc(N)nc(N)c2c1 | > 10
68 | CCCCCCCCOc1cccc2nc(N)nc(N)c12 | 0.18
69 | CCOc1cccc2nc(N)nc(N)c12 | 0.037
70 | Nc1nc(N)c2cc(Oc3ccccc3)ccc2n1 | > 10
71 | Nc1nc(N)c2ccccc2n1 | > 10
72 | COc1cccc2c(N)nc(N)nc12 | 5.4
73 | Nc1nc(N)c2c(OCC(F)(F)F)cccc2n1 | 0.0079
74 | CC(C)(C)S(=O)(=O)c1cccc2nc(N)nc(N)c12 | > 10
75 | Nc1nc(N)c2ccc(Oc3ccccc3)cc2n1 | > 10
76 | CC(C)(C)Nc1cccc2nc(N)nc(N)c12 | 0.0092
77 | CC(C)(C)COc1cccc2nc(N)nc(N)c12 | 0.08
78 | COc1ccc2c(N)nc(N)nc2c1 | > 10
79 | CN(C)c1cccc2nc(N)nc(N)c12 | 3.3
80 | Nc1nc(N)c2c(F)cccc2n1 | > 10
81 | CC(C)(C)Oc1cccc2nc(N)nc(N)c12 | 0.0028

System: not listed separately
Test: Oral bioavailability in rat at 20 mg/kg administered as single dose
Type: ADME, organism-based
Settings: in vivo
Procedure, shortened: as §2

Row | Structure (SMILES) | bioavailability [%]
82 | CC(C)(C)Oc1cccc2nc(N)nc(N)c12 | 69
